Some results are limits rather than exact numbers.

The target of series [1] is T1, 6-phosphofructo-2-kinase/fructose-2,6-bisphosphatase 3 (Homo sapiens, UniProt Q16875). Kind of series: Inhibition of recombinant human PFKFB3 using fructose 6 phosphate as substrate assessed as ADP generation after 1 hr by ADP Glo assay. (In ADP-Glo the light output rises with the ADP produced.)
Series [2] has as its target 6-phosphofructo-2-kinase/fructose-2,6-bisphosphatase 2 (Homo sapiens, UniProt O60825). Kind of series: Inhibition of recombinant human PFKFB2 using fructose 6 phosphate as substrate assessed as ADP generation after 1 hr by ADP Glo assay.
Series [3] concerns the target 6-phosphofructo-2-kinase/fructose-2,6-bisphosphatase 1 (Homo sapiens, UniProt P16118). Kind of series: Inhibition of recombinant human PFKFB1 using fructose 6 phosphate as substrate assessed as ADP generation after 1 hr by ADP Glo assay.
Series [4] deals with T1, 6-phosphofructo-2-kinase/fructose-2,6-bisphosphatase 3. Kind of series: Inhibition of PFKFB3 in human A549 cells assessed as reduction of fructose-1,6-bisphosphate formation after 4 hrs by MS/MS analysis. It is filed as cell-based. An outline of the steps:
(§1)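 A549 cells; fructose-1,6-bisphosphate or lactate production measured.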

The nature of series [5]: Lipophilicity, log D of the compound at pH 7.4. Particulars: buffer.
In series [6] the target is T1, 6-phosphofructo-2-kinase/fructose-2,6-bisphosphatase 3. In words: Inhibition of PFKFB3 in human A549 cells assessed as decrease in lactate secretion after 4 hrs. It is filed as cell-based. An outline of the steps:
as §1

T1 sequence (Q16875 whole entry): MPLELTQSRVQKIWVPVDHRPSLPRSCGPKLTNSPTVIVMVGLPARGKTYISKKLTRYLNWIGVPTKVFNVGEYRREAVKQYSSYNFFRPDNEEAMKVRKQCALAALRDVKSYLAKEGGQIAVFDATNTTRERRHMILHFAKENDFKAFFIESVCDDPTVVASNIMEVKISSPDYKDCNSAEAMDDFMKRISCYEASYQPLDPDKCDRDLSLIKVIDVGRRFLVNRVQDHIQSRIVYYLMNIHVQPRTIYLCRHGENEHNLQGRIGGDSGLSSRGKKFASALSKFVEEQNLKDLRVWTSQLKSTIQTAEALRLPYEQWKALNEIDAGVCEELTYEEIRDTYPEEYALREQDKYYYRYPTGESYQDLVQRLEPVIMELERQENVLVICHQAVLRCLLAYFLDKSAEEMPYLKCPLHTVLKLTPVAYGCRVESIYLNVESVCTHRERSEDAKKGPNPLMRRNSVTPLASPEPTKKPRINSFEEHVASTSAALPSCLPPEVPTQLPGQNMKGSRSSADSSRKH
6-phosphofructo-2-kinase/fructose-2,6-bisphosphatase 1, sequence (P16118 whole entry): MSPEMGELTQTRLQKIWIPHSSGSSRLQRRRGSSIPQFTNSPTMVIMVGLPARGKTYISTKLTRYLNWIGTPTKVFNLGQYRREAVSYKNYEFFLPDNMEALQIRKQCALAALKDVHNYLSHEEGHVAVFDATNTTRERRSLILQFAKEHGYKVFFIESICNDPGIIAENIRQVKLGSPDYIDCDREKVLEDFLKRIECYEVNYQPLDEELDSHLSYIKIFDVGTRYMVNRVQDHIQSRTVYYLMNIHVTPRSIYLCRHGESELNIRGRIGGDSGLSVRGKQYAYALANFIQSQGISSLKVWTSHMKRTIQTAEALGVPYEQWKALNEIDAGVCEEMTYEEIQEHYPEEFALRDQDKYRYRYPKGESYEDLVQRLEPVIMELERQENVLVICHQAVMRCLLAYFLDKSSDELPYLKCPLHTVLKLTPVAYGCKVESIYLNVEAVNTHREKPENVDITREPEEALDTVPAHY
6-phosphofructo-2-kinase/fructose-2,6-bisphosphatase 2, sequence (O60825 whole entry): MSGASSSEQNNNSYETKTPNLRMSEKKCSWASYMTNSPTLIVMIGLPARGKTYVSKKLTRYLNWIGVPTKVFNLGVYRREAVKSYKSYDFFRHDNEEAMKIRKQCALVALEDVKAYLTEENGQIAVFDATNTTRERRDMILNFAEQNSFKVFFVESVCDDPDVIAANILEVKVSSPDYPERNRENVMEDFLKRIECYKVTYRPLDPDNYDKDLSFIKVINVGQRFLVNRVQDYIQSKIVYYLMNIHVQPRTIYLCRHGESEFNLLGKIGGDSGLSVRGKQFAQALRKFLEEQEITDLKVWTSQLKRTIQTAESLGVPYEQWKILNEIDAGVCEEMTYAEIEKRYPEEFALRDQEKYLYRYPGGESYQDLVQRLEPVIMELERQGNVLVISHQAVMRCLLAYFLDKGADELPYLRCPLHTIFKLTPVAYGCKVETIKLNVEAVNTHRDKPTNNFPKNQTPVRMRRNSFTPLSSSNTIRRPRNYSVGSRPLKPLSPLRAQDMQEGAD

As for `CNC(=O)Cn1cc(C#N)c2cc(Oc3ccc(NC(=O)[C@@H]4CCCN4)cc3)ccc21`, the half-maximal inhibitory concentration (IC50) in series [1] was 0.111 µM; in series [2] it was 2.35 µM; in series [3], 16.9 µM; in series [4], 14 µM; in series [6] it was > 30 µM. Moreover, the logD in series [5] was 1.4.
Regarding `O=C(/C=C/c1cccnc1)c1ccncc1`, in series [1], the IC50 was > 100 µM.
`CCn1cc(C#N)c2cc(Oc3ccc(N(C)C(=O)[C@@H]4CCCN4)cc3)ccc21`: the IC50 in series [1] was 23.1 µM; in series [2], 76.5 µM; in series [3] it was 72.3 µM; in series [6], > 30 µM. The same compound displayed a logD in series [5] of 1.9.
For `CCn1cc(C#N)c2cc(Oc3ccc(NC(=O)CN)cc3)ccc21`, in that order: 0.562 µM, 22.8 µM, 18.4 µM, > 30 µM and 2.5.
Regarding `CCn1cc(C#N)c2cc(Oc3ccc(NC(=O)[C@@H]4CCC(=O)N4)cc3)ccc21`, the IC50 in series [1] is 0.531 µM; in series [2] it was 23.7 µM; in series [3], > 100 µM; in series [6] it was > 30 µM.
For `Cn1c(N)c(C#N)c2cc(Oc3ccc(NC(=O)CN)cc3)ccc21`, the IC50 in series [1] was 0.815 µM; in series [2] it was 21.1 µM; in series [3], 38.2 µM; in series [6], > 30 µM. The logD in series [5] stood at 1.9.
For `CCn1cc(C#N)c2cc(Oc3ccc(NC(=O)[C@@H]4CCCCN4)cc3)ccc21`, in that order: 2.2 µM, 22 µM, 86.3 µM, > 30 µM and 2.7.
For `CCn1cc(C#N)c2cc(Oc3ccc(NC(=O)[C@@H]4CCN4)cc3)ccc21`, the results for the IC50 in series [1], in series [3] and in series [6] were 0.086 µM, 3.74 µM and 19.6 µM, respectively.
In the case of `Cc1noc(C)c1Cn1nc(C#N)c2cc(Oc3ccc(NC(=O)[C@@H]4CCCN4)cc3)ccc21`, the IC50 in series [1] is 0.003 µM; in series [2], 0.025 µM; in series [3] it was 0.191 µM; in series [4] it was 0.067 µM.
`N#Cc1c[nH]c2ccc(Oc3ccc(NC(=O)CN)cc3)cc12`: the IC50 in series [1] was 2.01 µM; in series [2] it was 63.2 µM; in series [3], 37.6 µM. This compound also came in with a log distribution coefficient (logD) in series [5] of 2.1.
Take `CCn1cc(C#N)c2cc(Oc3ccc(NC(=O)CNC)cc3)ccc21`: the half-maximal inhibitory concentration (IC50) was 0.83 µM in series [1], 24.9 µM in series [2], 20.4 µM in series [3] and > 30 µM in series [6]. The same compound displayed a logD in series [5] of 2.7.
Turning to `CCn1cc(C#N)c2cc(Oc3ccc(NC(=O)CN(C)C)cc3)ccc21`, the IC50 was 9.83 µM in series [1], 76.1 µM in series [2], 62.9 µM in series [3] and > 30 µM in series [6].
For the compound `CC(=O)Nc1ccc(Oc2ccc3[nH]c(N)c(C#N)c3c2)cc1`, the concentration for half-maximal inhibition (IC50) in series [1] was > 100 µM; in series [2] it was > 100 µM; in series [3], 24 µM. This compound also had a logD in series [5] of 2.8.
Consider `N#Cc1c(N)[nH]c2ccc(Oc3ccc(NC(=O)[C@H](N)CO)cc3)cc12`, for which the IC50 in series [1] was > 100 µM; in series [2] it was > 100 µM; in series [3], 61.5 µM. Further, the log distribution coefficient (logD) in series [5] stood at 1.6.
As for `CCn1cc(C#N)c2cc(Oc3ccc(NC(=O)[C@H]4CCCN4)cc3)ccc21`, the concentration for half-maximal inhibition (IC50) was 70.9 µM in series [1], > 100 µM in series [2], > 100 µM in series [3] and > 30 µM in series [6]. The compound also displayed a pH-dependent lipophilicity (logD) in series [5] of 2.8.
`N#Cc1c(N)[nH]c2ccc(Oc3ccc(NC(=O)CN)cc3)cc12`: the values for the IC50 in series [1], in series [2] and in series [3] were 2.32 µM, 53.8 µM and > 100 µM, respectively. Moreover, the log distribution coefficient (logD) in series [5] was found to be 1.6.
`CC(C)Cn1cc(C#N)c2cc(Nc3ccc(NC(=O)[C@@H]4CCCN4)cc3)ccc21`: the concentration for half-maximal inhibition (IC50) was 1.57 µM in series [1], 6.15 µM in series [2], 36.6 µM in series [3] and > 30 µM in series [6]. This compound showed a logD in series [5] of 2.7.

For orientation: IC50 means the concentration that inhibits the measured activity by half. In general, logD refers to the decadic logarithm of the distribution of all forms, ionised or not, between an organic phase and buffer at a given pH.

(Values after ChEMBL document CHEMBL3421585, “Structure-Based Design of Potent and Selective Inhibitors of the Metabolic Kinase PFKFB3” (J Med Chem, 2015).)
